These results are taken from ChEMBL document CHEMBL4373710, “DNA Structural Alteration Leading to Antibacterial Properties of 6-Nitroquinoxaline Derivatives” (J Med Chem, 2019).

Usually MIC stands for the lowest concentration that inhibits growth of the organism. Read a low MIC as a more susceptible organism. Broadly, the IC50 is the midpoint of a concentration-inhibition curve. High values mean weaker potency, low ones greater potency.

Active and inactive are the calls of the source. No cut-off for these calls is given here.

One data set relates to Staphylococcus aureus. The data set is described as follows: Antibacterial activity against Staphylococcus aureus MTCC737 measured after 6 hrs by broth microdilution assay. The data set is classed as functional. The following applies: MTCC737, 6 h. A digest of the protocol:
(§1)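 Broth microdilution per CLSI; 5×10^5 cfu/mL bacteria in LB broth; compounds from DMSO stocks, final DMSO under 0.6%, with DMSO control. Plates incubated at the strain's recommended growth temperature and time; growth read as OD600.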
Background: Dilution methods test growth across graded concentrations, often in twofold steps.

The subject of data set [1] is Staphylococcus epidermidis. Briefly: Antibacterial activity against Staphylococcus epidermidis MTCC3615 by broth microdilution assay. The data set is classed as functional. In outline:
as §1

Data set [2] in a line: Antibacterial activity against Arthrobacter chlorophenolicus A6MTCC3706 by broth microdilution assay. The class given is functional. The settings on record: Pseudarthrobacter chlorophenolicus. In outline: as §1
The next data set concerns Escherichia coli. The data set is described as follows: Antibacterial activity against Escherichia coli MTCC1916 by broth microdilution assay. The data set is classed as functional. In outline:
as §1

In a further data set the test system is Pseudomonas aeruginosa. The data set is described as follows: Antibacterial activity against Pseudomonas aeruginosa MTCC1688 by broth microdilution assay. The data set is classed as functional. A digest of the protocol:
as §1

The next data set has as its system HEK293. Briefly: Cytotoxicity against HEK293 cells measured after 24 hrs by MTT assay. The class given is cell-based. The following applies: Homo sapiens, HEK293, 24 h. A digest of the protocol: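 HEK 293 cells, 4000/well, seeded overnight in DMEM + 10% FBS at 37°C in CO2; compound dose series for 24 h (final DMSO <0.5%, DMSO-only control). MTT at 1 mg/mL final for 3 h, formazan dissolved in DMSO, absorbance 595 nm; IC50 from triplicate OD data.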
(Formazan colour is commonly taken as a measure of viable cells.)

Data set [3] is described as follows: Binding affinity to pCDNA 3.1 (unknown origin) assessed as DNA unwinding effect up to 6:1 compound to DNA ratio measured after 16 hrs by EtBr staining agarose gel shift assay. In outline: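 pCDNA3.1 plasmid (amplified in E. coli DH5α), 40 µM, in 50 mM NaP pH 7, 10 mM NaCl, mixed with compound at set compound:DNA base-pair ratios; 16 h at 37°C. Run on 1% agarose at 50 V ~3 h, stained with EtBr 1 µg/mL for 5 min, imaged.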
For orientation: Mobility shift assays separate free from complexed probe on a gel.

Data set [4] concerns Calf thymus DNA. The data set is described as follows: Binding affinity to calf thymus DNA assessed as change in B-DNA structure at 15 to 60 uM by circular dichroism method. The data set is classed as nucleic-acid assay. The settings on record: Bos taurus.
In data set [5] the test system is Calf thymus DNA. The data set is described as follows: Binding affinity to calf thymus DNA assessed as appearance of induced CD at 15 to 60 uM by circular dichroism method. The class given is nucleic-acid assay. The following applies: Bos taurus.
A further data set has as its system DNA. Briefly: Binding affinity to Escherichia coli pBR322 DNA assessed as DNA compaction up to 5:1 compound to DNA ratio by atomic force microscopic analysis. The data set is classed as nucleic-acid assay. In outline:
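Supercoiled pBR322 plasmid treated with compound at [compound]:[DNA bp] ratios from 0.5:1 up to 5:1, imaged by AFM; DNA height measured.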

Data set [6] has as its system Calf thymus DNA. Briefly: Binding affinity to calf thymus DNA by isothermal titration calorimetric analysis. The data set is classed as nucleic-acid assay. The following applies: Bos taurus.
The nature of data set [7]: Solubility of the compound in pH 7 phosphate buffer at 100 uM by UV absorption spectra analysis. The data set is classed as physicochemical. The settings on record: pH 7, 100 µM.

Turning to `O=[N+]([O-])c1ccc2nc(NCc3ccc(C(F)(F)F)cc3)c(N3CCCCC3)nc2c1`, the minimum inhibitory concentration (MIC) (against Staphylococcus aureus; in data set [1]; in data set [2]; with Escherichia coli; in the data set on Pseudomonas aeruginosa) was above 200 µg/mL each time. This compound also came in with a half-maximal inhibitory concentration (IC50) in the data set on HEK293 above 200 µg/mL. Moreover, the outcome (in data set [3]; in the data set on Calf thymus DNA [4]; with Calf thymus DNA [5]; in the data set with DNA; with Calf thymus DNA [6]) was inactive. Also, the solubility result in data set [7] is given as “Soluble”.
